ChEMBL document CHEMBL3124940, “Design, synthesis and biological evaluation of D-ring opened galantamine analogs as multifunctional anti-Alzheimer agents” (Eur J Med Chem, 2014)
Activity calls are given as the source filed them.

How the values were obtained:
Rattus norvegicus [1] = test: Antialzheimer activity in Wistar rat scopolamine-induced cognition impairment model assessed as total exploration time at 1 umol/100 g body weight, ip treated for 5 mins prior to scopolamine-challenge by eight-arm radial maze test relative to control; format: functional
Summary of the method: (§1)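 Female 60-day-old Wistar rats (Han:Wist) trained in an eight-arm radial maze to error-free trials under 60 s on three consecutive days; each animal served as its own control. Test agent given i.p. in saline 5 min before scopolamine (0.05 mg/100 g b. wt., i.p. in saline). Errors plus baits not found after 10 min, and total searching time, recorded before and 20, 60, 120 min after scopolamine; n = 14, mean ± SEM.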

PC-12 = test: Neuroprotective activity in rat PC12 cells assessed as decrease in amyloid beta (1 to 42)-induced cytotoxicity at 0.08 to 10 uM after 24 hrs by MTT assay; format: functional, cell-based
Summary of the method: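 PC12 cells grown in F-12 with 10% FBS, 37 °C, 5% CO2. Seeded at 2000 cells/well for 24 h. Aβ42 pretreated with HFIP, then brought to 100 μM in medium and held at 4 °C for 24 h. Compound (final […]–10 μM, DMSO <0.5%) given with Aβ42 (final 5 μM) for 24 h. MTT 4 h, formazan read at 540 nm. Expressed as % of control; three independent trials, mean ± SEM.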

Rattus norvegicus [2] = test: Antialzheimer activity in Wistar rat scopolamine-induced cognition impairment model assessed as decrease in amount of errors plus baits not found during exploration at 1 umol/100 g body weight, ip treated for 5 mins prior to scopolamine-challenge measured after 20 to 120 mins by eight-arm radial maze test; format: functional, organism-based; summary of the method: as §1
[3] = molecular target: Amyloid-beta precursor protein (Homo sapiens) (UniProt P05067); test: Inhibition of amyloid beta (1 to 42) aggregation (unknown origin) at 5 to 100 uM after 1 hr by thioflavin T fluorescence assay
Summary of the method: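 Aβ42 stock 200 μM in DMSO, centrifuged 12,000 rpm 10 min; supernatant used. ThT in 50 mM glycine-NaOH pH 8.5 then added. Fluorescence read at ex 430 / em 488 nm. Curcumin as positive control.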

Amyloid-beta precursor protein (Homo sapiens), sequence (P05067 whole entry): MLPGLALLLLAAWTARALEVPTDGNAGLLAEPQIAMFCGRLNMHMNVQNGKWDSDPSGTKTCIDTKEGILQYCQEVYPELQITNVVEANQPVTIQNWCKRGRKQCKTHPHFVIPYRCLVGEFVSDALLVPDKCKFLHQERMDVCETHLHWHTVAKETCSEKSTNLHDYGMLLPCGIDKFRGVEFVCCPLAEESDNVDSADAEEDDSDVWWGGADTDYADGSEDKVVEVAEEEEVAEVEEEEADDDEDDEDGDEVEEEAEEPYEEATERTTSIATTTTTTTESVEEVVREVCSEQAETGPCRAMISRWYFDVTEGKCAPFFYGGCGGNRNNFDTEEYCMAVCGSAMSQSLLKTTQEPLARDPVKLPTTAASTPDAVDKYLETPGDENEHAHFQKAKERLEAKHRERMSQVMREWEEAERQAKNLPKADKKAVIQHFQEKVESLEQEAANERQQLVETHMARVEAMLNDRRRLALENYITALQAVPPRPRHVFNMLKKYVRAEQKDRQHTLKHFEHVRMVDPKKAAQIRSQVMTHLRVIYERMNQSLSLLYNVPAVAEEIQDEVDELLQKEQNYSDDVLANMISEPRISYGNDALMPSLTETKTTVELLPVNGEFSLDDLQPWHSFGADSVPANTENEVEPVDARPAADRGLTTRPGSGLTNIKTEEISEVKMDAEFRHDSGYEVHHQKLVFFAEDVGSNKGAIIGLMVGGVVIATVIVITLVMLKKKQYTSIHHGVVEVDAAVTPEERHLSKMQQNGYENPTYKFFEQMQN

COc1ccc2c3c1O[C@H]1C[C@@H](O)C=C[C@@]31CCN(C)C2
inactive: Activity (Rattus norvegicus [1]) | Activity (PC-12) | Activity (Rattus norvegicus [2]) | inhibition [3]
